From ChEMBL document CHEMBL1255475, “Mutant prevention concentrations of four carbapenems against gram-negative rods” (2010)

Tests used:
Format in all cases: functional
[1] = test system: Klebsiella pneumoniae; experiment: Antibacterial activity against beta-lactamase-positive ESBL-negative Klebsiella pneumoniae E480 incubated up to 7 days by agar dilution method; settings: E480, 168 h
[2] = test system: Klebsiella pneumoniae; experiment: Antibacterial activity against beta-lactamase-positive ESBL-positive Klebsiella pneumoniae E475 incubated up to 7 days by agar dilution method; settings: E475, 168 h
[3] = test system: Klebsiella pneumoniae; experiment: Antibacterial activity against beta-lactamase-positive ESBL-positive Klebsiella pneumoniae E478 incubated up to 7 days by agar dilution method; settings: E478, 168 h
[4] = test system: Escherichia coli; experiment: Antibacterial activity against beta-lactamase-negative Escherichia coli E348 incubated up to 7 days by agar dilution method; settings: E348, 168 h
[5] = test system: Escherichia coli; experiment: Antibacterial activity against beta-lactamase-positive ESBL-negative Escherichia coli E412 incubated up to 7 days by agar dilution method; settings: E412, 168 h
In short: (§1)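 MIC by CLSI agar dilution, with quality-control strains in each run. Beta-lactamase status was set by 30 μg cefazolin Kirby-Bauer disk diffusion. ESBL status was set by cefotaxime and ceftazidime disks (30 μg) with and without clavulanic acid (10 μg).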

[6] = test system: Escherichia coli; experiment: Antibacterial activity against beta-lactamase-positive ESBL-negative Escherichia coli E437 incubated up to 7 days by agar dilution method; settings: E437, 168 h; in short: as §1
[7] = test system: Escherichia coli; experiment: Antibacterial activity against beta-lactamase-negative Escherichia coli E424 […] by agar dilution method
[8] = test system: Escherichia coli; experiment: Antibacterial activity against beta-lactamase-positive ESBL-positive Escherichia coli E446 incubated up to 7 days by agar dilution method; settings: E446, 168 h; in short: as §1
[9] = test system: Escherichia coli; experiment: Antibacterial activity against beta-lactamase-positive ESBL-positive Escherichia coli E450 incubated up to 7 days by agar dilution method; settings: E450, 168 h; in short: as §1
[10] = test system: Escherichia coli; experiment: Antibacterial activity against beta-lactamase-positive ESBL-positive Escherichia coli E452 incubated up to 7 days by agar dilution method; settings: E452, 168 h; in short: as §1
[11] = test system: Escherichia coli; experiment: Antibacterial activity against beta-lactamase-positive ESBL-positive Escherichia coli E456 incubated up to 7 days by agar dilution method; settings: E456, 168 h; in short: as §1
[12] = test system: Escherichia coli; experiment: Antibacterial activity against beta-lactamase-positive ESBL-positive Escherichia coli E459 incubated up to 7 days by agar dilution method; settings: E459, 168 h; in short: as §1
[13] = test system: Escherichia coli; experiment: Antibacterial activity against beta-lactamase-positive ESBL-positive Escherichia coli E451 incubated up to 7 days by agar dilution method; settings: E451, 168 h; in short: as §1
[14] = test system: Escherichia coli; experiment: Antibacterial activity against beta-lactamase-positive ESBL-negative Escherichia coli E484 incubated up to 7 days by agar dilution method; settings: E484, 168 h
[15] = test system: Klebsiella pneumoniae; experiment: Antibacterial activity against beta-lactamase-negative Klebsiella pneumoniae E419 incubated up to 7 days by agar dilution method; settings: E419, 168 h
[16] = test system: Klebsiella pneumoniae; experiment: Antibacterial activity against beta-lactamase-negative Klebsiella pneumoniae E418 incubated up to 7 days by agar dilution method; settings: E418, 168 h
[17] = test system: Klebsiella pneumoniae; experiment: Antibacterial activity against beta-lactamase-positive ESBL-negative Klebsiella pneumoniae E480 assessed as mutant prevention concentration after overnight incubation
In short: (§2)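 Overnight growth on blood trypticase soy agar (35°C, air) was resuspended in 0.9% saline and counted on drug-free Mueller-Hinton agar. […] Colonies were retested by agar dilution to confirm mutants. MPC was the lowest concentration preventing resistant-mutant growth.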

[18] = test system: Klebsiella pneumoniae; experiment: Antibacterial activity against beta-lactamase-positive ESBL-negative Klebsiella pneumoniae E479 assessed as mutant prevention concentration after overnight incubation; in short: as §2
[19] = test system: Klebsiella pneumoniae; experiment: Antibacterial activity against beta-lactamase-positive ESBL-negative Klebsiella pneumoniae E473 assessed as mutant prevention concentration after overnight incubation; in short: as §2
[20] = test system: Klebsiella pneumoniae; experiment: Antibacterial activity against beta-lactamase-positive ESBL-positive Klebsiella pneumoniae E457 assessed as mutant prevention concentration after overnight incubation; in short: as §2
[21] = test system: Klebsiella pneumoniae; experiment: Antibacterial activity against beta-lactamase-positive ESBL-negative Klebsiella pneumoniae E507 assessed as mutant prevention concentration after overnight incubation; in short: as §2
[22] = test system: Klebsiella pneumoniae; experiment: Antibacterial activity against beta-lactamase-positive ESBL-negative Klebsiella pneumoniae E511 assessed as mutant prevention concentration after overnight incubation; in short: as §2
[23] = test system: Escherichia coli; experiment: Antibacterial activity against beta-lactamase-negative Escherichia coli E346 assessed as mutant prevention concentration after overnight incubation
[24] = test system: Escherichia coli; experiment: Antibacterial activity against beta-lactamase-negative Escherichia coli E408 assessed as mutant prevention concentration after overnight incubation
[25] = test system: Escherichia coli; experiment: Antibacterial activity against beta-lactamase-negative Escherichia coli E409 assessed as mutant prevention concentration after overnight incubation
[26] = test system: Escherichia coli; experiment: Antibacterial activity against beta-lactamase-positive ESBL-negative Escherichia coli E415 assessed as mutant prevention concentration after overnight incubation; in short: as §2
[27] = test system: Escherichia coli; experiment: Antibacterial activity against beta-lactamase-positive ESBL-positive Escherichia coli E456 assessed as mutant prevention concentration after overnight incubation; in short: as §2
[28] = test system: Escherichia coli; experiment: Antibacterial activity against beta-lactamase-positive ESBL-negative Escherichia coli E483 assessed as mutant prevention concentration after overnight incubation; in short: as §2
[29] = test system: Klebsiella pneumoniae; experiment: Antibacterial activity against beta-lactamase-negative Klebsiella pneumoniae E357 assessed as mutant prevention concentration after overnight incubation
[30] = test system: Klebsiella pneumoniae; experiment: Antibacterial activity against beta-lactamase-negative Klebsiella pneumoniae E358 assessed as mutant prevention concentration after overnight incubation
[31] = test system: Klebsiella pneumoniae; experiment: Antibacterial activity against beta-lactamase-negative Klebsiella pneumoniae E360 assessed as mutant prevention concentration after overnight incubation
[32] = test system: Klebsiella pneumoniae; experiment: Antibacterial activity against beta-lactamase-negative Klebsiella pneumoniae E361 assessed as mutant prevention concentration after overnight incubation
[33] = test system: Acinetobacter baumannii; experiment: Antibacterial activity against Acinetobacter baumannii A931 assessed as mutant prevention concentration after overnight incubation
[34] = test system: Acinetobacter baumannii; experiment: Antibacterial activity against Acinetobacter baumannii A890 assessed as mutant prevention concentration after overnight incubation
[35] = test system: Acinetobacter baumannii; experiment: Antibacterial activity against Acinetobacter baumannii A901 assessed as mutant prevention concentration after overnight incubation
[36] = test system: Pseudomonas aeruginosa; experiment: Antibacterial activity against Pseudomonas aeruginosa P332 assessed as mutant prevention concentration after overnight incubation
[37] = test system: Pseudomonas aeruginosa; experiment: Antibacterial activity against Pseudomonas aeruginosa P340 assessed as mutant prevention concentration after overnight incubation
[38] = test system: Pseudomonas aeruginosa; experiment: Antibacterial activity against Pseudomonas aeruginosa P341 assessed as mutant prevention concentration after overnight incubation
[39] = test system: Pseudomonas aeruginosa; experiment: Antibacterial activity against Pseudomonas aeruginosa P358 assessed as mutant prevention concentration after overnight incubation
[40] = test system: Pseudomonas aeruginosa; experiment: Antibacterial activity against Pseudomonas aeruginosa P376 assessed as mutant prevention concentration after overnight incubation
[41] = test system: Acinetobacter baumannii; experiment: Antibacterial activity against Acinetobacter baumannii A848 assessed as mutant prevention concentration after overnight incubation
[42] = test system: Acinetobacter baumannii; experiment: Antibacterial activity against Acinetobacter baumannii A850 assessed as mutant prevention concentration after overnight incubation
[43] = test system: Acinetobacter baumannii; experiment: Antibacterial activity against Acinetobacter baumannii A911 assessed as mutant prevention concentration after overnight incubation
[44] = test system: Acinetobacter baumannii; experiment: Antibacterial activity against Acinetobacter baumannii A910 assessed as mutant prevention concentration after overnight incubation
[45] = test system: Acinetobacter baumannii; experiment: Antibacterial activity against Acinetobacter baumannii A884 assessed as mutant prevention concentration after overnight incubation
[46] = test system: Acinetobacter baumannii; experiment: Antibacterial activity against Acinetobacter baumannii A928 assessed as mutant prevention concentration after overnight incubation
[47] = test system: Acinetobacter baumannii; experiment: Antibacterial activity against Acinetobacter baumannii A908 assessed as mutant prevention concentration after overnight incubation

C[C@@H](O)[C@H]1C(=O)N2C(C(=O)O)=C(S[C@@H]3CN[C@H](C(=O)Nc4cccc(C(=O)O)c4)C3)[C@H](C)[C@H]12
32 µg/mL: MPC [17] | MPC [19]
0.25 µg/mL: MIC [8]
0.06 µg/mL: MIC [5] | MIC [6] | MIC [13] | MIC [16] | MPC [24] | MPC [32]
0.008 µg/mL: MIC [4]
0.03 µg/mL: MIC [9] | MIC [10] | MIC [12] | MPC [23] | MPC [29] | MPC [30] | MPC [31]
0.5 µg/mL: MPC [26]
0.125 µg/mL: MIC [11] | MPC [20] | MPC [25]
0.016 µg/mL: MIC [7] | MIC [15]
8 µg/mL: MIC [1] | MIC [2] | MIC [3] | MIC [14]
2 µg/mL: MPC [27]
64 µg/mL: MPC [18] | MPC [21] | MPC [22] | MPC [28]

C[C@@H](O)[C@H]1C(=O)N2C(C(=O)O)=C(S[C@@H]3CN[C@H](CNS(N)(=O)=O)C3)[C@H](C)[C@H]12 [DORIPENEM]
64 µg/mL: MPC [39]
0.125 µg/mL: MIC [15] | MIC [16] | MPC [20] | MPC [25] | MPC [29] | MPC [30] | MPC [31] | MPC [32]
8 µg/mL: MPC [35] | MPC [17] | MPC [19] | MPC [38] | MPC [42] | MPC [43]
1 µg/mL: MPC [34] | MPC [37] | MPC [46] | MPC [47]
0.03 µg/mL: MIC [4] | MIC [5] | MIC [7] | MIC [9] | MIC [10] | MIC [11] | MIC [12] | MIC [13]
>4 µg/mL: MPC [36]
>64 µg/mL: MPC [18] | MPC [21] | MPC [22]
0.25 µg/mL: MPC [27]
0.06 µg/mL: MIC [6] | MIC [8] | MPC [23] | MPC [24] | MPC [26]
16 µg/mL: MPC [40] | MPC [41]
4 µg/mL: MPC [44] | MPC [45]
2 µg/mL: MIC [1] | MIC [2] | MIC [3] | MIC [14] | MPC [33] | MPC [28]
